Assay results from PMC9589333 (ERJ Open Research, 2022).

Experiments:
healthy male subjects = experiment: Phase I study; format: in vivo, human; details: for Body weight, mean±SD change from baseline: placebo 0.21±1.06
Procedure, shortened: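 Healthy males aged 18–45 years with BMI 18.5–29.9 kg·m−2, partially randomised to oral test compound or matching placebo. Single doses were 36 or 48 mg, fasted and patient-blinded. Twice-daily doses were 6 or 12 mg over 14 days, fed and double-blind. Drug-related AEs were graded mild, moderate or severe. ECG, laboratory tests and, for multiple dosing, suicidality were also assessed. Descriptive statistics only.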

[1] = test system: patients with idiopathic pulmonary fibrosis; experiment: Phase Ic study: exploratory lung function efficacy endpoints; format: in vivo, human; details: IPF, 18 mg twice daily
[2] = test system: patients with idiopathic pulmonary fibrosis; experiment: Phase Ic study; format: in vivo, human
Procedure, shortened: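 Randomised, double-blind, placebo-controlled within-dose-group study at 11 European sites. Patients with IPF, aged ≥40 years, had no nintedanib or pirfenidone within 30 days and none planned. Dosing was oral, 18 mg twice daily, for up to 12 weeks, reduced to 4 weeks by amendment. Drug-related AEs were graded mild, moderate or severe. ECG, laboratory tests and suicidality were also assessed. Descriptive statistics only.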

[3] = Phase I study: pharmacokinetics of BI 1015550 in plasma and urine; format: in vivo, human; details: for AUCτ,1 / Cmax / RA,AUC (accumulation ratio) / RA,Cmax (accumulation ratio) / AUCτ,ss / CLR,0–120 (renal clearance) / fe0–120 (fraction excreted unchanged in urine 0–120 h) / AUC0−∞: gMean; for AUCτ,ss: steady state
Procedure, shortened: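 Oral test compound was given to healthy males as single doses (36 or 48 mg, fasted) or 6 or 12 mg twice daily (fed). Twice-daily dosing was a morning dose on day 1, none on day 2 (34-h sampling), days 3–13 twice daily, and a morning dose on day 14. Read-outs were plasma Cmax, AUC0–∞, first-dose and steady-state AUCτ, accumulation ratios and 0–120 h urinary excretion, reported as gMean with gCV.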

[4] = Phase Ic study: pharmacokinetics of BI 1015550 in plasma; format: in vivo, human
Procedure, shortened: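 IPF patients received oral 18 mg twice daily. Plasma Cmax and AUCτ,1 were taken after the first dose on day 1, and Cmax,ss and AUCτ,ss after the morning dose on day 14. Accumulation ratios were calculated as steady-state over single-dose values. Results are reported as geometric mean with gCV.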

human lung fibroblast = details: in vitro; cited from earlier work
[5] = IPF, 18 mg twice daily, placebo 40.0%
[6] = after single and multiple oral administration

Compound: [O-][S+]1CCc2nc(N3CCC(c4ncc(Cl)cn4)CC3)nc(NC3(CO)CCC3)c21 (centres unmarked) [BI 1015550]
- Subjects with any AE (healthy male subjects; MRD 6 mg twice daily, n=8): 2 (25.0) n (%)
- Subjects with investigator-defined drug-related AEs (healthy male subjects; MRD 6 mg twice daily, n=8): 2 (25.0) n (%)
- Body weight, mean±SD change from baseline (healthy male subjects; MRD 6 mg twice daily): –1.21±0.43 kg
- Clinically relevant laboratory finding: increase in blood triglycerides, considered drug-related (healthy male subjects; MRD 12 mg twice daily): one subject
- Subjects with any AE (healthy male subjects; MRD 12 mg twice daily, n=8): 5 (62.5) n (%)
- Subjects with investigator-defined drug-related AEs (healthy male subjects; MRD 12 mg twice daily, n=8): 4 (50.0) n (%)
- Body weight, mean±SD change from baseline (healthy male subjects; MRD 12 mg twice daily): –1.34±1.61 kg
- Suicidal ideation or behaviour (C-SSRS) (healthy male subjects; MRD part): No incidence
- Gastrointestinal disorders (healthy male subjects; MRD part, placebo 12.5%): 18.8%
- Nervous system disorders (headache) (healthy male subjects; MRD part, placebo 12.5%): 31.3%
- Subjects with AEs (healthy male subjects; MRD part, placebo 37.5%): 43.8%
- Subjects with any AE (healthy male subjects; MRD total, n=16): 7 (43.8) n (%)
- Subjects with investigator-defined drug-related AEs (healthy male subjects; MRD total, n=16): 6 (37.5) n (%)
- Subjects with any AE (healthy male subjects; SRD 36 mg single dose, n=6): 4 (66.7) n (%)
- Subjects with investigator-defined drug-related AEs (healthy male subjects; SRD 36 mg single dose, n=6): 2 (33.3) n (%)
- Subjects with any AE (healthy male subjects; SRD 48 mg single dose, n=6): 4 (66.7) n (%)
- Subjects with investigator-defined drug-related AEs (healthy male subjects; SRD 48 mg single dose, n=6): 4 (66.7) n (%)
- Deaths, severe AEs, serious AEs, AEs of special interest or other significant AEs (healthy male subjects; SRD and MRD parts): no reported
- ECG recordings or vital signs (healthy male subjects; SRD and MRD parts): no clinically relevant findings
- Intensity of all AEs (healthy male subjects; SRD and MRD parts): mild or moderate
- Gastrointestinal disorders (healthy male subjects; SRD part, placebo 16.7%): 25.0%
- Nervous system disorders (headache and dizziness) (healthy male subjects; SRD part, placebo 16.7%): 41.7%
- Subjects with AEs (healthy male subjects; SRD part, placebo 16.7%): 66.7%
- Subjects with any AE (healthy male subjects; SRD total, n=12): 8 (66.7) n (%)
- Subjects with investigator-defined drug-related AEs (healthy male subjects; SRD total, n=12): 6 (50.0) n (%)
- Subjects with drug-related AEs (healthy male subjects; multiple doses (MRD total), placebo 12.5%): 37.5%
- Subjects with drug-related AEs (healthy male subjects; single dose (SRD total), placebo 16.7%): 50.0%
- Effect on lung function parameters ([1]; over the course of the trial): no clear effect
- Trend towards a slight reduction in FVC over time (seen in placebo group) ([1]; data not shown): not observed
- Mean observed weight loss ([2]; IPF patients treated for up to 12 weeks, placebo –1.18): –1.74 kg
- 12-lead ECG or vital signs ([2]; IPF, 18 mg twice daily): no clinically relevant findings
- C-reactive protein (laboratory tests) ([2]; IPF, 18 mg twice daily): slight increase
- Deaths ([2]; IPF, 18 mg twice daily): no reported deaths
- Diarrhoea ([2]; IPF, 18 mg twice daily): 40.0%
- Nasopharyngitis ([2]; IPF, 18 mg twice daily): 40%
- Severe AE (considered drug related, led to discontinuation) ([2]; IPF, 18 mg twice daily): one severe AE of insomnia
- Suicidal ideation or behaviour (C-SSRS) ([2]; IPF, 18 mg twice daily): no cases
- Body weight, difference between the two treatment groups ([2]; IPF, 18 mg twice daily vs placebo): no notable difference
- AE leading to discontinuation of study drug ([2]; IPF, 18 mg twice daily, n=10): 1 (10.0) n (%)
- Investigator-defined drug-related AE ([2]; IPF, 18 mg twice daily, n=10): 9 (90.0) n (%)
- Patients requiring or prolonging hospitalisation ([2]; IPF, 18 mg twice daily, n=10): 1 (10.0) n (%)
- Patients with AESI (hepatic injury) ([2]; IPF, 18 mg twice daily, n=10): 0 (0.0) n (%)
- Patients with SAEs ([2]; IPF, 18 mg twice daily, n=10): 1 (10.0) n (%)
- Patients with other significant AEs according to ICH E3 ([2]; IPF, 18 mg twice daily, n=10): 1 (10.0) n (%)
- Severe AEs ([2]; IPF, 18 mg twice daily, n=10): 1 (10.0) n (%)
- Gastrointestinal disorders [2, 5]: 80.0%
- Infections and infestations [2, 5]: 50.0%
- Patients with drug-related AEs ([2]; IPF, 18 mg twice daily, placebo 60.0%): 90.0%
- Dose proportionality of AUC ([3]; 36 mg to 48 mg single dose and 6 mg to 12 mg twice daily): dose-proportional increase in AUC
- Median time from last dosing to the maximum measured concentration [3, 6]: 1.25 to 1.52 h
- Terminal half-lives [3, 6]: 16 to 27 h
- AUCτ,1 ([3]; MRD 6 mg twice daily, after first dose, fed, n=8, gCV 24.8%): 0.564 µM·h
- Cmax ([3]; MRD 6 mg twice daily, after first dose, fed, n=8, gCV 28.2%): 103 nM
- RA,AUC (accumulation ratio) ([3]; MRD 6 mg twice daily, fed, n=8, gCV 9.91%): 1.85
- RA,Cmax (accumulation ratio) ([3]; MRD 6 mg twice daily, fed, n=8, gCV 35.0%): 1.60
- AUCτ,ss ([3]; MRD 6 mg twice daily, fed, n=8, gCV 25.7%): 1.05 µM·h
- AUCτ,1 ([3]; MRD 12 mg twice daily, after first dose, fed, n=8, gCV 15.9%): 1.37 µM·h
- Cmax ([3]; MRD 12 mg twice daily, after first dose, fed, n=8, gCV 29.9%): 229 nM
- RA,AUC (accumulation ratio) ([3]; MRD 12 mg twice daily, fed, n=8, gCV 14.8%): 1.68
- RA,Cmax (accumulation ratio) ([3]; MRD 12 mg twice daily, fed, n=8, gCV 23.6%): 1.52
- AUCτ,ss ([3]; MRD 12 mg twice daily, fed, n=8, gCV 15.8%): 2.3 µM·h
- CLR,0–120 (renal clearance) ([3]; SRD 36 mg, fasted, n=4, gCV 21.5%): 30.5^+ mL·min^−1
- fe0–120 (fraction excreted unchanged in urine 0–120 h) ([3]; SRD 36 mg, fasted, n=5, gCV 45.2%): 12.5^¶ %
- Cmax ([3]; SRD 36 mg, fasted, n=6, gCV 20.7%): 710 nM
- AUC0−∞ ([3]; SRD 36 mg, fasted, n=6, gCV 21.2%): 5910 nmol·h/L
- fe0–120 (fraction excreted unchanged in urine 0–120 h) ([3]; SRD 48 mg, fasted, n=4, gCV 13.4%): 12.1^+ %
- CLR,0–120 (renal clearance) ([3]; SRD 48 mg, fasted, n=4, gCV 20.6%): 25.2^+ mL·min^−1
- AUC0−∞ ([3]; SRD 48 mg, fasted, n=5, gCV 17.2%): 8700^¶ nmol·h·L^−1
- Cmax ([3]; SRD 48 mg, fasted, n=6, gCV 15.5%): 955 nM
- Steady state reached ([3]; multiple twice-daily administrations): ≤ 6 days
- Exposure predictions (AUC0-24,ss) versus predefined exposure threshold ([4]; 24 mg twice-daily dose group (not dosed)): exceeded the predefined exposure threshold
- Administrations until 95% of the steady-state concentration was reached ([4]; IPF, 18 mg twice daily): approximately five
- Accumulation ratio based on AUCτ ([4]; gMean, IPF, 18 mg twice daily): 1.87
- Accumulation ratio based on Cmax ([4]; gMean, IPF, 18 mg twice daily): 1.66
- AUCτ,1 ([4]; gMean, IPF, 18 mg twice daily, day 1 after first dose, n=10, gCV 18.2%): 1.99 µM·h
- Cmax ([4]; gMean, IPF, 18 mg twice daily, day 1 after first dose, n=10, gCV 23.1%): 277 nM
- AUCτ,ss ([4]; gMean, IPF, 18 mg twice daily, day 14 steady state, n=10, gCV 49.5%): 3.72 µM·h
- Difference in pharmacokinetic parameters between healthy volunteers and patients with IPF ([4]; in vivo): no difference
- Human lung fibroblast proliferation (human lung fibroblast): inhibition
- Myofibroblast transformation (human lung fibroblast): inhibition
